# Source: ChEMBL document CHEMBL1144619, “The synthesis and biological evaluation of novel series of nitrile-containing fluoroquinolones as antibacterial agents” (Bioorg Med Chem Lett, 2007)
# How the values were obtained:
# Moraxella catarrhalis = test: Antibacterial activity against Moraxella catarrhalis BC-3531; type: functional
# Staphylococcus aureus [1] = test: Antibacterial activity against Staphylococcus aureus SA2552; type: functional
# Haemophilus influenzae = test: Antibacterial activity against Haemophilus influenzae HI3542; type: functional; settings: HI-3542
# Streptococcus pneumoniae [2] = test: Antibacterial activity against fluoroquinolone resistance Streptococcus pneumoniae SP3765; type: functional
# Staphylococcus aureus [3] = test: Antibacterial activity against Staphylococcus aureus UC76; type: functional
# Streptococcus pneumoniae [4] = test: Antibacterial activity against Streptococcus pneumoniae SV1; type: functional
# [5] = Bioavailability in rat at 5 mg/kg, po; type: ADME, organism-based; settings: in vivo
# Rattus norvegicus = test: AUC in rat at 1 mg/kg, iv; type: ADME, organism-based, Plasma; set-up: dose 1 mg/kg, route intravenous; settings: in vivo
# [6] = Cmax in rat at 5 mg/kg, po; type: ADME, organism-based; set-up: dose 5 mg/kg, route oral; settings: in vivo
# hERG (KCNH2) = hERG (KCNH2) (Homo sapiens, UniProt Q12809); test: Displacement of [3H]dofetilide from human ERG at 300 uM; settings: probe [3H]dofetilide
# Sequence of hERG (KCNH2) (Q12809 whole entry): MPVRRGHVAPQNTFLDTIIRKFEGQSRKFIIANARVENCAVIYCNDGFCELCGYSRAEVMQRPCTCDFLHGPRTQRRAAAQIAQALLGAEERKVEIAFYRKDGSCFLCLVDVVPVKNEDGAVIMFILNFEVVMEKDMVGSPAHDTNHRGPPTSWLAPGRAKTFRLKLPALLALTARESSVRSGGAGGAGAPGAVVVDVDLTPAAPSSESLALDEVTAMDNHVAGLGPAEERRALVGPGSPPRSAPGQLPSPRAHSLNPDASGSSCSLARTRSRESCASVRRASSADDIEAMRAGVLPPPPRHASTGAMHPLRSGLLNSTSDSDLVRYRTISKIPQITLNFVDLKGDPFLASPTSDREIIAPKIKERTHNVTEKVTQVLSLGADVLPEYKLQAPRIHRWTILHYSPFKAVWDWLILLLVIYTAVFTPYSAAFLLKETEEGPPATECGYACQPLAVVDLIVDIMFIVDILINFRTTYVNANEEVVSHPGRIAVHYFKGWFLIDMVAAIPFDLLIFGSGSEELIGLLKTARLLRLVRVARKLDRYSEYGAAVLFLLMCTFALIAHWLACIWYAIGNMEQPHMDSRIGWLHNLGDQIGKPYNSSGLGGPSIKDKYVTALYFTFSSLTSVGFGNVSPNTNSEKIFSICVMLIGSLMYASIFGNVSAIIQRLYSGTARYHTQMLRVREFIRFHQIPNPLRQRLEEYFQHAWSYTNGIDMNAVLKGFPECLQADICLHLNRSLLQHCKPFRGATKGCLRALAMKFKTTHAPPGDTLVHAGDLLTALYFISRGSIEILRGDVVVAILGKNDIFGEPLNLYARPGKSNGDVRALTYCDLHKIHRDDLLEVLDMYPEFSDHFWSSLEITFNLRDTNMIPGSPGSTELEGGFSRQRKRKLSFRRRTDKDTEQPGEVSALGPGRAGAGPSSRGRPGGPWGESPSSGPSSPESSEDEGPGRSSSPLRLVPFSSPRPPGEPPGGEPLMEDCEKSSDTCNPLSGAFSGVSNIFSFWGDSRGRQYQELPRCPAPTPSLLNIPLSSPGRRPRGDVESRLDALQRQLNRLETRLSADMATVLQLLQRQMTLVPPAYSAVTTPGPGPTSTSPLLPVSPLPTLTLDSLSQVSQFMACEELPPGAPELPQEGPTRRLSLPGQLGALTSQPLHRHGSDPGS
# Procedure, shortened: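 Radioligand filter-binding assay measuring displacement of [3H]-dofetilide from the hERG channel, run as in a patent protocol.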
# [7] = Half life in rat at 1 mg/kg, iv; type: ADME, organism-based; set-up: dose 1 mg/kg, route intravenous; settings: in vivo
# [8] = Volume of distribution in rat at 1 mg/kg, iv; type: ADME, organism-based; set-up: dose 1 mg/kg, route intravenous; settings: in vivo, read-out: Vdss
# [9] = target: Voltage-gated inwardly rectifying potassium channel KCNH2 (Homo sapiens, UniProt Q12809); test: Displacement of [3H]dofetilide from human ERG by fliter binding assay
# Sequence of Voltage-gated inwardly rectifying potassium channel KCNH2 (Q12809 whole entry): as above
# [10] = Clearance in rat at 1 mg/kg, iv; type: ADME, organism-based; set-up: dose 1 mg/kg, route intravenous; settings: in vivo
Compound,MIC (Moraxella catarrhalis),MIC (Staphylococcus aureus [1]),MIC (Haemophilus influenzae),MIC (Streptococcus pneumoniae [2]),MIC (Staphylococcus aureus [3]),MIC (Streptococcus pneumoniae [4]),bioavailability [5],AUC (Rattus norvegicus),Cmax [6],inhibition at 300 µM (hERG (KCNH2)),half-life [7],Vd [8],Ki [9],clearance [10]
COc1c(N2CC[C@@H]([C@H](C)N)C2)c(F)cc2c(=O)c(C(=O)O)cn(C3CC3)c12,0.015 µg/mL,0.008 µg/mL,0.004 µg/mL,0.03 µg/mL,0.002 µg/mL,0.004 µg/mL,,,,,,,,
CN[C@@H](CC#N)[C@@H]1CCN(c2c(F)cc3c(=O)c(C(=O)O)cn(C4CC4)c3c2OC)C1,0.06 µg/mL,0.06 µg/mL,0.03 µg/mL,0.5 µg/mL,0.008 µg/mL,0.06 µg/mL,53%,4.4 ug/hr.ml,1400 ng/mL,9%,2.4 h,1.8 L/kg,> 150 µM,19 mL/min/kg
COc1c(N2CC[C@@H](CNCCC#N)C2)ccc2c(=O)c(C(=O)O)cn(C3CC3)c12,1 µg/mL,0.25 µg/mL,0.25 µg/mL,2 µg/mL,0.03 µg/mL,0.125 µg/mL,,,,,,,,
COc1c(N2CC[C@@H]([C@H](C)N)C2)ccc2c(=O)c(C(=O)O)cn(C3CC3)c12,0.06 µg/mL,0.03 µg/mL,0.125 µg/mL,0.125 µg/mL,0.008 µg/mL,0.015 µg/mL,,,,,,,,
COc1c(N2CC[C@@H]([C@@H](N)CC#N)C2)ccc2c(=O)c(C(=O)O)cn(C3CC3)c12,0.125 µg/mL,0.06 µg/mL,0.06 µg/mL,0.5 µg/mL,0.008 µg/mL,0.03 µg/mL,22%,5.2 ug/hr.ml,1400 ng/mL,30%,1.8 h,0.5 L/kg,> 150 µM,16 mL/min/kg
Cc1c(N2CC[C@@H]([C@H](C)N)C2)c(F)cc2c(=O)c(C(=O)O)cn(C3CC3)c12,0.015 µg/mL,0.03 µg/mL,0.004 µg/mL,0.03 µg/mL,0.002 µg/mL,0.002 µg/mL,,,,,,,,
Cc1c(N2CC[C@@H]([C@H](C)NCCC#N)C2)c(F)cc2c(=O)c(C(=O)O)cn(C3CC3)c12,0.015 µg/mL,0.008 µg/mL,0.03 µg/mL,0.06 µg/mL,0.002 µg/mL,0.008 µg/mL,,,,,,,72 µM,
CC1COc2c(N3CC[C@@H]([C@H](C)NCCC#N)C3)c(F)cc3c(=O)c(C(=O)O)cn1c23 (stereo partly drawn),0.125 µg/mL,0.03 µg/mL,0.06 µg/mL,0.25 µg/mL,0.015 µg/mL,0.06 µg/mL,,,,10%,,,> 150 µM,
CN[C@@H](CC#N)[C@@H]1CCN(c2c(F)cc3c(=O)c(C(=O)O)cn4c3c2OCC4C)C1 (stereo partly drawn),0.25 µg/mL,0.125 µg/mL,0.03 µg/mL,2 µg/mL,0.06 µg/mL,0.125 µg/mL,,,,19%,,,> 150 µM,
Cc1c(N2CC(C)(CN)C2)c(F)cc2c(=O)c(C(=O)O)cn(C3CC3)c12,0.06 µg/mL,0.06 µg/mL,0.015 µg/mL,2 µg/mL,0.06 µg/mL,0.06 µg/mL,18%,2.5 ug/hr.ml,300 ng/mL,,1.3 h,2.5 L/kg,,33 mL/min/kg
Cc1c(N2CC(C)(CNCCC#N)C2)c(F)cc2c(=O)c(C(=O)O)cn(C3CC3)c12,0.125 µg/mL,0.03 µg/mL,0.06 µg/mL,2 µg/mL,0.03 µg/mL,0.125 µg/mL,,,,18%,,,> 150 µM,
COc1c(N2CC[C@@H](CN)C2)c(F)cc2c(=O)c(C(=O)O)cn(C3CC3)c12,0.125 µg/mL,0.06 µg/mL,0.015 µg/mL,1 µg/mL,0.015 µg/mL,0.06 µg/mL,,,,,,,24 µM,
COc1c(N2CC[C@@H]([C@@H](N)CC#N)C2)c(F)cc2c(=O)c(C(=O)O)cn(C3CC3)c12,0.03 µg/mL,0.002 µg/mL,0.008 µg/mL,0.125 µg/mL,0.001 µg/mL,0.008 µg/mL,,,,29%,,,> 150 µM,
COc1c(N2CC[C@@H](CN)C2)ccc2c(=O)c(C(=O)O)cn(C3CC3)c12,0.5 µg/mL,0.25 µg/mL,0.06 µg/mL,4 µg/mL,0.03 µg/mL,0.125 µg/mL,,,,,,,64 µM,
CC1COc2c(N3CC[C@@H]([C@@H](N)CC#N)C3)c(F)cc3c(=O)c(C(=O)O)cn1c23 (stereo partly drawn),0.125 µg/mL,0.06 µg/mL,0.008 µg/mL,0.125 µg/mL,0.008 µg/mL,0.015 µg/mL,,,,22%,,,> 150 µM,
CCC1(CN)CN(c2c(F)cc3c(=O)c(C(=O)O)cn(C4CC4)c3c2C)C1,0.125 µg/mL,0.03 µg/mL,0.015 µg/mL,1 µg/mL,0.015 µg/mL,0.06 µg/mL,,,,,,,45 µM,
CCC1(CNCCC#N)CN(c2c(F)cc3c(=O)c(C(=O)O)cn(C4CC4)c3c2C)C1,0.25 µg/mL,0.03 µg/mL,0.06 µg/mL,2 µg/mL,0.03 µg/mL,0.125 µg/mL,92%,6.5 ug/hr.ml,2600 ng/mL,25%,1.4 h,1 L/kg,> 150 µM,13 mL/min/kg
COc1c(N2CC[C@@H]([C@H](C)NCCC#N)C2)c(F)cc2c(=O)c(C(=O)O)cn(C3CC3)c12,0.06 µg/mL,0.008 µg/mL,0.06 µg/mL,0.125 µg/mL,0.004 µg/mL,0.015 µg/mL,70%,3.5 ug/hr.ml,1200 ng/mL,2%,2.7 h,2.5 L/kg,> 150 µM,24 mL/min/kg
COc1c(N2CC[C@@H]([C@H](C)NCCC#N)C2)ccc2c(=O)c(C(=O)O)cn(C3CC3)c12,1 µg/mL,0.125 µg/mL,0.5 µg/mL,2 µg/mL,0.03 µg/mL,0.25 µg/mL,,,,,,,,
CC1COc2c(N3CC[C@@H]([C@H](C)N)C3)c(F)cc3c(=O)c(C(=O)O)cn1c23 (stereo partly drawn),0.06 µg/mL,0.125 µg/mL,0.008 µg/mL,0.25 µg/mL,0.015 µg/mL,0.03 µg/mL,,,,35%,,,> 100 µM,
COc1c(N2CC[C@@H](CNCCC#N)C2)c(F)cc2c(=O)c(C(=O)O)cn(C3CC3)c12,0.5 µg/mL,0.06 µg/mL,0.125 µg/mL,2 µg/mL,0.03 µg/mL,0.125 µg/mL,,,,,,,106 µM,
O=C(O)c1cn(C2CC2)c2cc(N3CCNCC3)c(F)cc2c1=O [CIPROFLOXACIN],0.03 µg/mL,1 µg/mL,0.008 µg/mL,16 µg/mL,,,,,,,,,,
C[C@H]1COc2c(N3CCN(C)CC3)c(F)cc3c(=O)c(C(=O)O)cn1c23.C[C@H]1COc2c(N3CCN(C)CC3)c(F)cc3c(=O)c(C(=O)O)cn1c23.O [LEVOFLOXACIN],0.06 µg/mL,0.5 µg/mL,0.015 µg/mL,,0.125 µg/mL,,,,,10%,,,,
CN[C@@H](C)[C@@H]1CCN(c2c(F)cc3c(=O)c(C(=O)O)cn(C4CC4)c3c2OC)C1 [PREMAFLOXACIN],0.06 µg/mL,0.06 µg/mL,0.015 µg/mL,0.125 µg/mL,0.015 µg/mL,0.008 µg/mL,,,,40%,,,> 150 µM,
